Assay results published in ChEMBL document CHEMBL4513216, “Probing the Open Global Health Chemical Diversity Library for Multistage-Active Starting Points for Next-Generation Antimalarials” (ACS Infect Dis, 2020).

Test: Toxicity liver stage against HepG2, at 10uM
Format: cell-based
Design: test concentration 10 uM, cell line HepG2-A16-CD81EGFP
Settings: human, HepG2-A16-CD81EGFP cells; read-out: INHIBITION
Summary of the method: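 Uninfected HepG2-A16-CD81EGFP cells, 3 × 10^3 per well, 1536-well, plated on prespotted compound at 10 μM final, parasite-free screening media added to match infected plates; puromycin 10 μM positive, DMSO 0.5% negative; run in parallel with 48 h PbLuc assay at 37 °C, 5% CO2; viability by CellTiter-Glo luminescence, normalized to controls.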

Structure (SMILES)	cytotoxicity at 10 µM
O=S(=O)(NCC1CCN(c2cnccn2)CC1)c1c(F)cccc1F	10.4%
O=C1[C@@H]2CN(c3ncnc4sccc34)C[C@]2(C(=O)O)CN1CC1CC1	0.977%
NC(=O)c1cnn2c1NCC(CNCC1(c3ccccc3)CCCC1)C2 (stereo unspecified)	-7.38%
Cc1nccnc1N1Cc2cnc(CC(C)C)nc2C1	1.81%
CCN(CC)C(=O)N1CCN(CCc2ccncc2)CC1	-38.9%
COCCNC(=O)CN1CC=C(n2c(C)nc(=O)c3ccccc32)CC1	-5.45%
O=C(O)[C@]12CCCN(Cc3cccs3)C[C@H]1CN(c1ncccn1)C2	7.58%
Cc1nnc2n1CCN(CC(=O)NC(C)c1cc3ccccc3o1)C2 (stereo unspecified)	-9.79%
CN(C)CC(=O)N1Cc2nnn(C)c2C(COCC2CC2)C1 (stereo unspecified)	-99.4%
CN(C)CC1(O)CCCN(C(=O)c2ccccc2-n2cccn2)C1 (stereo unspecified)	-20.6%
Nc1nccc(N2CCCC(CO)(CCOc3ccccc3)C2)n1 (stereo unspecified)	46.7%
OC1CCN(c2cnnc3ccccc23)CC1	-0.561%
Cc1ccc(C(CNCc2ncc[nH]2)N2CCOCC2)s1 (stereo unspecified)	12%
NC(=O)c1ccc(N2CCN(Cc3c(Cl)cncc3Cl)CC2)nc1	10.6%
Cc1nn(C)c(Oc2ccc(Cl)cc2)c1CN1CC[C@H](CO)[C@@H](O)C1	-10.5%
O=C(CCc1cc2n(n1)CCNC2)NCCS(=O)(=O)N1CCCC1	0.487%
CN(C)C(=O)C1CN(Cc2ccc(C#N)cc2F)c2ccccc2O1 (stereo unspecified)	7.14%
Cn1cc(NC(=O)c2cc[nH]n2)cc(Cl)c1=O	-18.3%
Cc1ccnc(CC(C)N(C)c2cc(CN)nc(C)n2)c1 (stereo unspecified)	-48.9%
CCSc1cc(C(=O)NCCNC(=O)N(C)C)ccn1	-3.63%
FC(F)CN1CCC(NCc2ccc(-n3cccn3)nc2)CC1	10.6%
COC[C@]12COC[C@H]1CN(Cc1cccnc1OC)C2	-9.83%
CCCc1cc(=O)[nH]c2nnc(SCC(=O)NC(C)(C)C)n12	9.57%

Structure (SMILES)	cytotoxicity at 10 µM
CCOC(=O)N1CCN(c2nc(NCCO)c3ccccc3n2)CC1	-1.32%
CC(C)COC(C)C(=O)NCc1ccc(F)cc1 (stereo unspecified)	-2.9%
CC(=O)N(C)Cc1cccc(NC(=O)N(C)Cc2nccs2)c1	-6.77%
CCC(=O)NCC(=O)NCC1CCN(c2cc(Cl)ccc2C)C1 (stereo unspecified)	-13.2%
CN1CCCN(c2ccc(F)cc2CNC(=O)c2ccsc2)CC1	-12.3%
Cc1n[nH]c(C2CN(CC(=O)NCCc3ccsc3)CCO2)n1 (stereo unspecified)	-0.524%
Cc1cc(CN2CCN(Cc3ccc(C#N)cc3F)CC2)no1	1.71%
COc1cc(CN(Cc2ccccn2)CC(C)C)cc2c1OCO2	-16%
Cc1ccccc1N1CCN(c2cc(N(C)C)ncn2)C(C)C1 (stereo unspecified)	19.7%
COCC(=O)NC[C@H]1C[C@@H]2CCN1C[C@@H]2CN(C)c1ccccc1	-2.17%
O=C1NCc2ccc(NC(=O)C3CCCN3c3nccs3)cc21 (stereo unspecified)	-6.02%
N#Cc1cc(F)c(NCCc2ccc(F)cc2)c(F)c1	-60.3%
CCN(Cc1nnnn1C1CC1)c1cc(C)ccc1C	9.21%
COCCS(=O)(=O)NC(C)c1ccccc1Cl (stereo unspecified)	5.53%
CCc1nc(C2CCCN2C(=O)c2cc3c(s2)CCC3)no1 (stereo unspecified)	-5.86%
Cc1ccnc(OC[C@]23COC[C@H]2CN(C(=O)c2cnccn2)C3)n1	-7.1%
COC(=O)CSc1nnc2[nH]c(=O)c3c(n12)CCCC3	-99.8%
Cc1cc(NC(=O)C2CCN(c3ncccc3C#N)CC2)no1	3.54%
O=C1CC(c2cccnc2)c2c(c(C(=O)O)cn2-c2ccccc2)N1 (stereo unspecified)	9.92%
CC(C)N1CCCC(CNC(=O)c2ccnc(-n3ccnc3)c2)C1 (stereo unspecified)	-6.23%
O=C(C1CCCCC1)N1CCC(c2n[nH]c3nccnc23)CC1	4.05%
Cc1ccc(C(=O)N2CCC(Oc3ccc(C)c(C)c3)CC2)c(=O)[nH]1	12.9%
Cc1cnn(CC(=O)N2CCCN(c3nc(C)cs3)CC2)c1	-4.71%

Structure (SMILES)	cytotoxicity at 10 µM
O=C(Nc1ccc(F)cc1)N1C[C@@H]2C[C@H](C(=O)N3CCCC3)[C@H](C1)O2	7.06%
CCc1ncnc(N2CCCC(c3cc(C(N)=O)[nH]n3)C2)c1F (stereo unspecified)	-4.68%
Cc1nc2c(c(NCCNC(=O)C(C)C)n1)Cc1ccccc1OC2	4.74%
CCCN1CCC(NC(=O)c2csc(C)c2-c2ccc(C)cc2)CC1	-4.14%
Cc1ccnn1CCC(=O)N1CCCC1c1cc2cccnc2[nH]1 (stereo unspecified)	9.17%
CN(CC(=O)N(C)C(c1ccc(Cl)cc1)c1cccnc1)C1CC1 (stereo unspecified)	10.9%
Cc1cc(=O)[nH]c(=O)n1Cc1ncc(-c2ccccc2C(=O)O)s1	2.71%
CC(=O)N1CCC(n2nccc2-c2cnc(N3CCCC3)nc2)CC1	-0.00173%
CC(C)NC(=O)N1C[C@@H](F)[C@@H](OCc2nc3ccccc3o2)C1	8.16%
COc1ccc(Cl)cc1CNCCCn1ccnc1	8.32%
O=C(CC1CC1)N1CCCn2c(nnc2Cn2cccc2)C1	10.7%
CN(C)C(=O)CCC[S+]([O-])Cc1ccc(Cl)c(Cl)c1 (stereo unspecified)	12.4%
CCc1ccc(C2CC(=O)Nc3cc(NS(C)(=O)=O)ccc32)o1 (stereo unspecified)	86%
Cc1nccn1CCCC(=O)N1CCN(c2cccnc2)CC1	-4.98%
Cc1ccccc1CN1CCC[C@H]1c1nc(-c2cncnc2N)no1	-0.921%
Cc1n[nH]cc1CNC(C(=O)N1CCOCC1)c1ccccc1 (stereo unspecified)	7.57%
CN(C)C(=O)C1CCN(Cn2ccc(-c3ccc(F)cc3)n2)CC1	6.19%
CC(C)(NCCCOc1ccc(C#N)cc1)c1nccs1	-0.476%
Cc1nccc(NCc2cncc3c2CCN(S(C)(=O)=O)C3)n1	-99.4%
Cc1csc(N2CCN(Cc3cnc(C)s3)CC2C)n1 (stereo unspecified)	14.7%
c1ccc(CO[C@H]2CC[C@H]3[C@H]2OCCN3Cc2nccs2)nc1	5.83%
Clc1ccccc1OC1CCN(CC2CCOC2)CC1 (stereo unspecified)	-9.85%
COc1c(Cl)cc(Cl)cc1CN1CCC(C(N)=O)C1 (stereo unspecified)	11.9%

Structure (SMILES)	cytotoxicity at 10 µM
O=C(Nc1ccc(-c2ccccc2)cc1)N1C[C@@H]2CNC[C@]2(C(=O)O)C1	-44.7%
CC(C)(C)NC(=O)Cn1c(=O)n(Cc2ccco2)c2ncccc21	-6%
CC(NC(=O)COc1nc(C(C)(C)C)no1)c1ccco1 (stereo unspecified)	-5.41%
CCCn1ccc2cc(NC(=O)NCCn3cnnc3CC)ccc21	2.47%
CCC[C@H]1CN(c2nccc(NCC)n2)C[C@@H]1NS(=O)(=O)N(C)C	-144%
CCC(CN1CCOCC1)n1cncc1-c1ccc2c(c1)CCCN2C (stereo unspecified)	8.9%
O=C(c1cc2ccccc2[nH]c1=O)N1CCC2(CCCNC2)C1 (stereo unspecified)	-4.66%
CC(C)[C@@H](CO)Nc1cc(-c2cn[nH]c2)ncn1	-11.3%
CCCN(C(=O)COCC)c1cccc(C)c1	0.727%
O=C(CCCc1ccccn1)N1CCCC(n2cccn2)C1 (stereo unspecified)	-10.7%
Cc1nc(C2CCCN2CC(=O)Nc2c(C)n[nH]c2C)no1 (stereo unspecified)	1.65%
Cn1cncc1CN1CCCC1c1cncc(Oc2ccc(Cl)cc2)n1 (stereo unspecified)	11%
Cn1ccnc1CC1CCCN(Cc2noc(C3CC3)n2)C1 (stereo unspecified)	-5.68%
O=C(NC1CCN(c2ncccn2)CC1)c1cc2c([nH]c1=O)CCC2	1.28%
N#Cc1ccc(CN2CCNC(=O)C2c2cccs2)cc1 (stereo unspecified)	-2.89%
Cc1cccc(C(=O)N2CC[C@]3(C[C@H](OCc4ccccn4)CO3)C2)c1	-70.9%
COc1ccc(CCC2CCCN(CC(=O)O)C2)cc1 (stereo unspecified)	3.38%
CCN(CC)C(=O)c1ccc(Cl)c(NC(=O)c2cc[nH]n2)c1	7.86%
c1csc(-c2noc(CCCNC3CCc4ncnn4C3)n2)c1 (stereo unspecified)	-1.36%
Cc1nn(C)c(C)c1-c1cnc(CC2CCNC2)cn1 (stereo unspecified)	-8.41%
Cc1cccnc1CN1CCC2(CC(Nc3ccncn3)C2)C1 (stereo unspecified)	-6.36%
CN1CCN(c2ccc(CO)cc2F)CC1	-42%
OCCC1CN(c2nc(-c3cccnc3)nc3c2CCNCC3)CCO1 (stereo unspecified)	-2.64%

Structure (SMILES)	cytotoxicity at 10 µM
CC(=O)N1CCc2[nH]nc(C(=O)N3CCOCC3)c2C1	-7.37%
O=C1[C@H]2CN(Cc3ccncc3)C[C@H]2CN1c1ccsc1	-81.1%
Cc1cccc(C2(C(=O)NC(C)Cn3ccnc3)CC2)c1 (stereo unspecified)	0.742%
O=C(C1CC1)N1CC2(CCNCC2)c2cc(F)ccc21	0.317%
c1ccc(CCCN2CC[C@H](c3nnc(-c4ccccc4)o3)C2)cc1	4.77%
Cc1cccc(-c2nnc(C(C)N3CCn4c(C)nnc4C3)o2)c1 (stereo unspecified)	0.131%
CC(=O)c1nn(-c2cccc(Cl)c2)c(C)c1C(C)=O	-3.55%
Cc1ccc(CN2CCN(C(=O)c3ccc(Br)o3)CC2)cc1	1.16%
CCN(C)C(C(=O)Nc1ccc2c(c1)CCC(=O)N2)c1ccccc1 (stereo unspecified)	-1.45%
O=c1c2sccc2nc2n1CCN(Cc1ccc(F)c(F)c1)CC2	-26%
COCCCNC(=O)CN(C)C(=O)c1cc(C)sc1C	-2.58%
O=C(c1ccccc1F)N1CCN(c2ccc(-n3cccc3)nn2)CC1	53.2%
CN(Cc1ccccc1)c1ncccc1CNC1CCSCC1	-2.84%
Cc1noc(CS(=O)(=O)C(C)C(=O)N(C)c2ccccc2)n1 (stereo unspecified)	9.26%
Cc1nc(N(C)C)nc2c1COCC21CCN(C(=O)NCC(C)C)C1 (stereo unspecified)	7.63%
Cc1cccc2nc(CNC(=O)N3CCC(N4CC=CC4)C3)cn12 (stereo unspecified)	5.88%
COc1ccc(-c2cc(C3(O)CCCC3)on2)cc1	2.5%
COc1ccccc1OC1CCN(C(=O)c2cnc(C)cc2C)CC1	4.36%
Cc1cc(C)c(CNC(=O)N2CCCC2c2cccn2C)c(=O)[nH]1 (stereo unspecified)	-2.82%
